Compound activity: PubChem BioAssay, several laboratories
Shown are actives, neighbours in structure and some others; about 1.1% of the full set was active somewhere.
FXIIa inh: factor XIIa (human) inhibition. purified FXIIa, Boc-QGR-AMC fluorogenic substrate, 2 h. inhibition, % at 5 µM. AID 800. 220,000 tested, 0.3% active; in the data active means inhibition above about 40%;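 further: 0% = enzyme with no compound and 100% = blank without enzyme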
KLK5 inh: inhibitors of human kallikrein 5; 210,000 tested, 0.59% active; Q9Y337; recombinant hK5, fluorogenic AMC substrate cleavage; inhibition, % at 5 µM;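 active means inhibition of 40% or more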;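 further: 0% = enzyme controls without compound and 100% = no-enzyme blanks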
Furin inhibitor: blocks human furin protease activity. P09958. purified furin, fluorogenic substrate cleavage. inhibition, % at 20 µM or 30 µM. 220,000 tested, 0.061% active; in the data active means inhibition above about 25%
FXIa inh: factor XIa (human) inhibition | AID 798 | inhibition, % at 5 µM | purified FXIa, Boc-Glu-Ala-Arg-AMC fluorogenic substrate | 220,000 tested, 0.14% active | P03951;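 active means inhibition of at least 40%; inactive means inhibition below 40%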;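 further: fluorescence of freed AMC excited at 355 nm; 0% = enzyme without compound and 100% = no enzyme blank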
Target sequence (P03951 19-387 limits assumed): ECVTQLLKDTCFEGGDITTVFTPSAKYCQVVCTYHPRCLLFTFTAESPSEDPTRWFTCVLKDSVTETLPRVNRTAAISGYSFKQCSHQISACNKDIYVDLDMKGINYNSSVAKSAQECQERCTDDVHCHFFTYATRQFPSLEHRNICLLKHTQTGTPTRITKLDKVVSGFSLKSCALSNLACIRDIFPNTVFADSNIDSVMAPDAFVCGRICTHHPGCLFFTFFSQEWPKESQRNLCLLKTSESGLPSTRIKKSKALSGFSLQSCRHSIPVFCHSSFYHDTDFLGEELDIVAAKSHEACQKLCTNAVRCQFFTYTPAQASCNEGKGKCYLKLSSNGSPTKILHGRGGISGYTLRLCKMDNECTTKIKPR
Target sequence (P03951 388-625 limits assumed): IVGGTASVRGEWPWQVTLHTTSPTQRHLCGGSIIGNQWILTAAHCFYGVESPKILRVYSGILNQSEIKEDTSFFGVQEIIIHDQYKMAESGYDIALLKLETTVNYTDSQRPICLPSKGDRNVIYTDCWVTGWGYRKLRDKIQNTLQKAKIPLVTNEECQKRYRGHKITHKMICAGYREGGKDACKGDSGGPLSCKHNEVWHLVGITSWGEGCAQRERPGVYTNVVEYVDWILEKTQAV
Thrombin inh: inhibitors of human thrombin. 220,000 tested, 0.26% active. alpha-thrombin, Boc-VPR-AMC fluorogenic substrate cleavage. P00734. inhibition, % at 5 µM. AID 1046;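 active means inhibition at or above 40%; inactive means inhibition below 40%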;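 further: 0% = enzyme with no compound and 100% = wells without enzyme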
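Material: Human alpha-thrombin protein | Buffer or medium: pH 7.5 Tris-saline with Tween 20 | Reagent: Boc-VPR-AMC substrate, 15 µM final | Schedule: Reaction at ambient temperature | Detection: AMC fluorescence at 355 nm excitation and 460 nm emission | Evaluation: Percent inhibition scaled between no-compound controls and no-enzyme blanks | Controls: no-compound enzyme wells and no-enzyme blanks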
* = called active by the depositor; . = no result shown.

SMILES | FXIIa inh | KLK5 inh | Furin inhibitor | FXIa inh | Thrombin inh
Clc1ccccc1-c1nc(-c2cccnc2)no1 | 15 | 57* | -15 | 9 | 16
CC(=O)Nc1cc(-c2ccc(Cl)cc2)nn1-c1ccccc1 | 11 | -4 | 28* | 4 | 1
CCN1CCN(C(=O)c2sc3ncnc(N4CCc5ccccc5C4)c3c2C)CC1 | 8 | -6 | -19 | 1 | 11
O=C(CSc1nccc(=O)[nH]1)c1cc2ccccc2o1 | 2 | 46* | -12 | -7 | -5
Cc1nc(SCc2ccccc2)c2ccsc2n1 | 57* | 56* | -8 | 29 | 20
O=C(CN(Cc1ccco1)C(=O)Cn1nnc(-c2cccs2)n1)NCC1CCCO1 (stereo not given) | 14 | 2 | -26 | -3 | -3
COCCNC(=O)CC(NS(=O)(=O)c1ccc(C)cc1)c1ccco1 (stereo not given) | 52* | 46* | -12 | 0 | 10
COc1ccc(S(=O)(=O)n2nc(OC(=O)c3ccccc3)cc2N)cc1 | 23 | 51* | -22 | 35 | 4
CC(O)CN=c1cc(-c2ccccc2)oc2ccc(Cl)cc12 (stereo not given) | 16 | 68* | -4 | -4 | 15
COC(=O)CCCCCCCCC(O)CN(C)C (stereo not given) | 7 | 2 | -2 | 3 | 1
COc1ccc(/C=N/NC(=O)CCn2cnc3ccccc32)cc1 | 40* | 41* | -15 | 41* | 10
Clc1ccc(C2[C@H]3CN(Cc4cccnc4)[C@H](c4ccccc4)C34CC2(c2cccnc2)C4)cn1 (stereo not given in full) | 5 | 1 | -30 | 0 | 1
CCOC(=O)N1CCN(C(=O)c2cnn3c(C)c(Cc4ccc(C)cc4)c(C)nc23)CC1 | 21 | 63* | -19 | 4 | 10
COCCNC(=O)c1c(C)cc(C)cc1C | 12 | 2 | -29 | 1 | -1
O=C(COc1ccc([N+](=O)[O-])cc1)NNC(=O)c1cccs1 | -7 | -15 | -16 | -1 | 2
COc1ccc(N2C(=O)CC(Nc3cccc([N+](=O)[O-])c3)C2=O)cc1 (stereo not given) | 44* | 42* | -3 | 18 | 17
Cc1nc(CCNS(=O)(=O)c2cccnc2)cs1 | 14 | 1 | -4 | 2 | 3
COc1ccc(CN(C)C(C)C(=O)Nc2ccc(S(=O)(=O)N3CCCC3)cc2)c(OC)c1OC (stereo not given) | 6 | -1 | -13 | -5 | 12
CCC(CC)c1nnc(NC(=O)CN2C(=O)c3ccccc3C2=O)s1 | -5 | -26 | -11 | -7 | -1
O=C(Oc1ccc([N+](=O)[O-])cc1)c1cncc(Br)c1 | 16 | 4 | -4 | 8 | 8
Oc1ccc(Oc2ccc3c(C(F)(F)F)cc(C(F)(F)F)nc3n2)cc1 | 0 | 132* | -12 | -5 | 4
Cc1ccc(C)c(NC(=O)C2CCCN2S(=O)(=O)c2ccc3c(c2)n(C)c(=O)c(=O)n3C)c1 (stereo not given) | 11 | -11 | 1 | 5 | 1
CN(C)c1ccc(N=Nc2ccccc2C(=O)OCC(=O)NCC2CCCCC2)cc1 | 21 | 48* | 21 | 7 | 11
CCC1CCc2[nH]nc(C(=O)O)c2C1 (stereo not given) | 8 | -2 | -5 | -2 | 1
O=C(N/N=C/c1ccc2c(c1)OCO2)C1COc2ccccc2O1 (stereo not given) | 17 | 46* | -6 | -1 | 6
SMILES | FXIIa inh | KLK5 inh | Furin inhibitor | FXIa inh | Thrombin inh
O=C1CN(C(=O)COc2ccc(Br)cc2)c2ccccc2N1 | 2 | 3 | -10 | 0 | 3
CC(C)(C)c1ccc(-c2nc3n(c(=O)c2C#N)CCS3)cc1 | -3 | -21 | -10 | -6 | -1
O=C1NC(=S)N/C1=C/c1cc([N+](=O)[O-])ccc1O | 7 | -20 | -24 | -4 | -3
COC(=O)C(C(=O)OC)C(C)C(C(=O)OC)C(=O)OC | 5 | -23 | -16 | -14 | -2
COCCn1c(N)c(S(=O)(=O)c2cccs2)c2nc3ccccc3nc21 | 32 | -42 | -71 | -12 | -9
Cc1cc(C)nc(N/N=C/c2cc(C)n(CC(F)(F)F)c2C)n1 | 6 | 6 | -13 | 10 | -1
Nn1c(SCC(=O)N2CCc3ccccc3C2)nnc1-c1cccs1 | 20 | 52* | -16 | 19 | 17
C/C(=N\NC(=S)NC1CCCCC1)c1cccc(Br)c1 | -6 | 21 | -12 | -8 | 51*
CCc1nnc(NC(=O)CCC(=O)N2CCCC2)s1 | 28 | 54* | -21 | -8 | 42*
